These results are taken from ChEMBL document CHEMBL4041524, “Synthesis and Characterization of a Novel γ-Aminobutyric Acid Type A (GABAA) Receptor Ligand That Combines Outstanding Metabolic Stability, Pharmacokinetics, and Anxiolytic Efficacy” (J Med Chem, 2016).

pEC50: −log10 of the molar value.

Data set [1] concerns the target T1, GABA-A receptor; alpha-2/beta-3/gamma-2 (Homo sapiens) (UniProt P18507+P28472+P47869). The data set can be described thus: Modulation of recombinant GABA alpha2beta3gamma2 receptor (unknown origin) expressed in Xenopus laevis oocytes assessed as change in GABA-induced EC(3 to 6) current by two-electrode voltage clamp assay. It is filed as cell-based. The method in brief: (§1)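 Xenopus laevis oocytes expressing α1, α2, α3 or α5 β3γ2 GABAARs were recorded by two-electrode voltage clamp. Modulation of the GABA EC3-6 current (taken as 100%) was tested at 100 nM, 1 μM and 10 μM in the same cells. Values are mean ± SEM, n = 3–4.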

Data set [2] deals with Rattus norvegicus. The data set can be described thus: Anxiolytic like activity in water-deprived Sprague-Dawley rat assessed as increase in water drinking time during punished period at 30 mg/kg, po administered 30 prior to testing by Vogel conflict test relative to vehicle control. It is filed as functional. An outline of the steps:
(§2)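 Water-deprived male Sprague-Dawley rats (n = 6–8) drank during unpunished and punished periods, with licking suppressed by mild shock in punished periods. Compounds were given 30 min before testing. Analysis was ANOVA with Dunnett's test.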

The subject of a further data set is Mus musculus. The data set can be described thus: Toxicity in Swiss mouse assessed as change in motor coordination by measuring number of falls from the rotating rod at 30 mg/kg, ip administered 30 mins prior to testing measured for 2 mins by rotarod test relative to control. It is filed as organism-based. As to conditions: in vivo. The method in brief: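 The same mice used for marble burying were placed on a rotarod at 4 r.p.m. for 2 min. No fall was scored success, one fall partial, and two falls failure.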

Data set [3] relates to Rattus norvegicus. In words: Anxiolytic like activity in water-deprived Sprague-Dawley rat assessed as increase in water drinking time during punished period at 60 mg/kg, po administered 30 mins prior to testing by Vogel conflict test relative to control. It is filed as functional. An outline of the steps:
as §2

Data set [4] concerns the target T1, GABA-A receptor; alpha-2/beta-3/gamma-2 (Homo sapiens). In words: Modulation of recombinant GABA alpha2beta3gamma2 receptor (unknown origin) expressed in Xenopus laevis oocytes assessed as change in GABA-induced EC(3 to 6) current at 1 uM by two-electrode voltage clamp assay. It is filed as cell-based. The method in brief:
as §1
On the technique in general: Two-electrode voltage clamp holds a large cell at a set potential and records current.

The target of data set [5] is GABA-A receptor; alpha-3/beta-3/gamma-2 (Homo sapiens) (UniProt P18507+P28472+P34903). In words: Modulation of recombinant GABA alpha3beta3gamma2 receptor (unknown origin) expressed in Xenopus laevis oocytes assessed as change in GABA-induced EC(3 to 6) current at 10 uM by two-electrode voltage clamp assay. The format is cell-based. The method in brief:
as §1

Data set [6] addresses T2, GABA-A receptor; alpha-1/beta-3/gamma-2 (Homo sapiens, UniProt P14867+P18507+P28472).
T2 sequence (P14867 whole entry): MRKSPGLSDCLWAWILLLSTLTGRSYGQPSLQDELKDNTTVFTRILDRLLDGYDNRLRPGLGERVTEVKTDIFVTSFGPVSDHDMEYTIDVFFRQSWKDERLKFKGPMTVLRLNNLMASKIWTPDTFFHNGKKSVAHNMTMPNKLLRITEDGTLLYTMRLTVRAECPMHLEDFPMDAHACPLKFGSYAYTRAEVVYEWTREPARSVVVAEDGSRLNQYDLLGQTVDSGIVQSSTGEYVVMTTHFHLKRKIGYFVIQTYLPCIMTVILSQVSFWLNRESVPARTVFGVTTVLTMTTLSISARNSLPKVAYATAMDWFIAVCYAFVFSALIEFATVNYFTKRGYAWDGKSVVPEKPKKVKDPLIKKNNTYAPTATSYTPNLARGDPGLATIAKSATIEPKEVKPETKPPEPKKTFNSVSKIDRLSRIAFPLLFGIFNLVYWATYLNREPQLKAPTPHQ
T2 sequence (P18507 whole entry): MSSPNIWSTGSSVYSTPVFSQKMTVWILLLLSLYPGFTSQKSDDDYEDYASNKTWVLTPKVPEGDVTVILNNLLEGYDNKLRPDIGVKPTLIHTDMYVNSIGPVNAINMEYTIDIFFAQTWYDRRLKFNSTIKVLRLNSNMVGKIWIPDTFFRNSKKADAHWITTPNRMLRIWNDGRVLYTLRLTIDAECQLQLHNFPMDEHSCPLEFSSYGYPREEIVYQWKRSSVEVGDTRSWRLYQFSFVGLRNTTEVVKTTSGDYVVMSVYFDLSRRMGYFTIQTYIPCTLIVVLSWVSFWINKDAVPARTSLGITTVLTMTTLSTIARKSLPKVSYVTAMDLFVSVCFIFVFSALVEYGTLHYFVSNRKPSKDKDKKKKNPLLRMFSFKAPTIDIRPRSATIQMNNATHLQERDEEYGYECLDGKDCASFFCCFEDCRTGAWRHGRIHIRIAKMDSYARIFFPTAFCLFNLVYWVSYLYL
T2 sequence (P28472 whole entry): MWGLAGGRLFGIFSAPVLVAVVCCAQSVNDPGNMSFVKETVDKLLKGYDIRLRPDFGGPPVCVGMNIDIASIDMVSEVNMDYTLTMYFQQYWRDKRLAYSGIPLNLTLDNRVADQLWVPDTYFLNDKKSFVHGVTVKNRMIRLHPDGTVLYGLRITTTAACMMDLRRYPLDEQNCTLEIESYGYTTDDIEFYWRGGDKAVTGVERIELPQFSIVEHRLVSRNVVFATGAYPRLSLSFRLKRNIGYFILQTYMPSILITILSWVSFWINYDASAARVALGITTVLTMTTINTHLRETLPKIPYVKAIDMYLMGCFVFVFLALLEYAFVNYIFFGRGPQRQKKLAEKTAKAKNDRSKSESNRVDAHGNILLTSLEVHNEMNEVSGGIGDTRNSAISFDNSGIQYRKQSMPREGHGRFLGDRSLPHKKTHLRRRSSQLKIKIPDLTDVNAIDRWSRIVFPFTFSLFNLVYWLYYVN
The data set can be described thus: Binding affinity to human GABAA alpha1beta3gamma2 receptor expressed in HEK293 cells assessed as GABA-induced membrane potential change preincubated for 3 mins followed by addition of GABA measured after 3 mins by FLIPR assay. It is filed as cell-based. The method in brief: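 Stably transfected HEK293T cells expressing α1β3γ2 (n = 2) or α3β3γ2 (n = 1) GABAARs. Membrane potential was read as fluorescence changes on a FLIPR Tetra, and EC50 was derived.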

Data set [7] deals with T3, GABA-A receptor; alpha-2/beta-3/gamma-2 (Homo sapiens, UniProt P18507+P28472+P47869).
T3 sequence (P18507 whole entry): T2 sequence (P18507 whole entry)
T3 sequence (P28472 whole entry): T2 sequence (P28472 whole entry)
T3 sequence (P47869 whole entry): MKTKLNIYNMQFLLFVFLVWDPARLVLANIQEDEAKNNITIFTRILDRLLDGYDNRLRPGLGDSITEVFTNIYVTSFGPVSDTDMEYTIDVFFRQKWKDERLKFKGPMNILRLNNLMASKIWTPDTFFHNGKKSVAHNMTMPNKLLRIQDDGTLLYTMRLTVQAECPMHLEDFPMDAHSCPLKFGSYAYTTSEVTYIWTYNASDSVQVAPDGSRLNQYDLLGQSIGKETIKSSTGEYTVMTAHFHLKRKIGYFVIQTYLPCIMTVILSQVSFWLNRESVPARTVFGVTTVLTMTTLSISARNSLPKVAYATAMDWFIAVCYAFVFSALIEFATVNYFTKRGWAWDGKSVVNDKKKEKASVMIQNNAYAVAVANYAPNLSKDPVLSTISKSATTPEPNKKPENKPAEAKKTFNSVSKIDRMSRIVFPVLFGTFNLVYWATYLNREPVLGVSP
In words: Modulation of recombinant human GABA alpha2beta3gamma2 receptor expressed in HEK293 cells assessed as change in GABA-induced current at -80 mV holding potential preincubated for 3 mins followed by co-administration of GABA by electrophysiology method. The format is cell-based.

On to `C#Cc1ccc2c(c1)C(c1ccccn1)=NCc1c(-c3cnco3)ncn1-2`, for which the Activity result in data set [1] was “Dose-dependent effect”; with Rattus norvegicus [2], 220%; in the data set with Mus musculus it was “Non-Toxic”; in the data set on Rattus norvegicus [3], 200%; in data set [4] it was 201%; in data set [5], 332%. The negative-log EC50 (pEC50) (as a rule, the negative decadic logarithm of the EC50, by convention in mol/L) is below 4.70 in data set [6] and 6.93 in data set [7].
